Reference: ChEMBL document CHEMBL3585335, “Isolation and Synthetic Diversification of Jadomycin 4-Amino-l-phenylalanine” (J Nat Prod, 2015)
The source made the active and inactive calls.

Assays:
KM12 = assay: Cytotoxicity against human KM12 cells assessed as cell growth at 1 x 10^-5 M; format: functional, cell-based
Method in brief: (§1)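 Run by the NCI Developmental Therapeutics Program (DTP) as its one-dose screen across the 60 human tumour cell line panel.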

OVCAR-4 = assay: Cytotoxicity against human OVCAR4 cells assessed as cell growth at 1 x 10^-5 M; format: functional, cell-based; method in brief: as §1
NCI-H226 = assay: Cytotoxicity against human NCI-H226 cells assessed as cell growth at 1 x 10^-5 M; format: functional, cell-based; method in brief: as §1
SK-MEL-28 = assay: Cytotoxicity against human SK-MEL-28 cells assessed as cell growth at 1 x 10^-5 M; format: functional, cell-based; method in brief: as §1
OVCAR-3 = assay: Cytotoxicity against human OVCAR3 cells assessed as cell growth at 1 x 10^-5 M; format: functional, cell-based; method in brief: as §1
M14 = assay: Cytotoxicity against human M14 cells assessed as cell growth at 1 x 10^-5 M; format: functional, cell-based; method in brief: as §1
SR = assay: Cytotoxicity against human SR cells assessed as cell growth at 1 x 10^-5 M; format: functional, cell-based; method in brief: as §1
DU-145 = assay: Cytotoxicity against human DU145 cells assessed as cell growth at 1 x 10^-5 M; format: functional, cell-based; method in brief: as §1
SNB-19 = assay: Cytotoxicity against human SNB19 cells assessed as cell growth at 1 x 10^-5 M; format: functional, cell-based; method in brief: as §1
SW-620 = assay: Cytotoxicity against human SW620 cells assessed as cell growth at 1 x 10^-5 M; format: functional, cell-based
Method in brief: (§2)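 Tested by the NCI Developmental Therapeutics Program in its one-dose screen across the 60 human tumour cell line panel.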

OVCAR-5 = assay: Cytotoxicity against human OVCAR5 cells assessed as cell growth at 1 x 10^-5 M; format: functional, cell-based; method in brief: as §1
SF-295 = assay: Cytotoxicity against human SF295 cells assessed as cell growth at 1 x 10^-5 M; format: functional, cell-based; method in brief: as §1
Escherichia coli [1] = assay: Effect on Copper-mediated Escherichia coli pUC19 DNA cleavage at 100 uM by gel-electrophoresis analysis
SNB-75 = assay: Cytotoxicity against human SNB75 cells assessed as cell growth at 1 x 10^-5 M; format: functional, cell-based; method in brief: as §1
LOX IMVI = assay: Cytotoxicity against human LOXIMVI cells assessed as cell growth at 1 x 10^-5 M; format: functional, cell-based; method in brief: as §1
HOP-92 = assay: Cytotoxicity against human HOP92 cells assessed as cell growth at 1 x 10^-5 M; format: functional, cell-based; method in brief: as §1
HOP-62 = assay: Cytotoxicity against human HOP62 cells assessed as cell growth at 1 x 10^-5 M; format: functional, cell-based; method in brief: as §1
SK-OV-3 = assay: Cytotoxicity against human SKOV3 cells assessed as cell growth at 1 x 10^-5 M; format: functional, cell-based; method in brief: as §1
NCI-H460 = assay: Cytotoxicity against human NCI-H460 cells assessed as cell growth at 1 x 10^-5 M; format: functional, cell-based; method in brief: as §1
NCI/ADR-RES = assay: Cytotoxicity against human NCI-ADR-RES cells assessed as cell growth at 1 x 10^-5 M; format: functional, cell-based; method in brief: as §1
T47D = assay: Cytotoxicity against human T47D cells assessed as cell growth at 1 x 10^-5 M; format: functional, cell-based; method in brief: as §2
SK-MEL-2 = assay: Cytotoxicity against human SK-MEL-2 cells assessed as cell growth at 1 x 10^-5 M; format: functional, cell-based; method in brief: as §1
SN12C = assay: Cytotoxicity against human SN12C cells assessed as cell growth at 1 x 10^-5 M; format: functional, cell-based; method in brief: as §1
ACHN = assay: Cytotoxicity against human ACHN cells assessed as cell growth at 1 x 10^-5 M; format: functional, cell-based; method in brief: as §1
CAKI-1 = assay: Cytotoxicity against human Caki1 cells assessed as cell growth at 1 x 10^-5 M; format: functional, cell-based; method in brief: as §1
U-251 = assay: Cytotoxicity against human U251 cells assessed as cell growth at 1 x 10^-5 M; format: functional, cell-based; method in brief: as §2
UO-31 = assay: Cytotoxicity against human UO31 cells assessed as cell growth at 1 x 10^-5 M; format: functional, cell-based; method in brief: as §2
SF-268 = assay: Cytotoxicity against human SF268 cells assessed as cell growth at 1 x 10^-5 M; format: functional, cell-based; method in brief: as §1
NCI-H23 = assay: Cytotoxicity against human NCI-H23 cells assessed as cell growth at 1 x 10^-5 M; format: functional, cell-based; method in brief: as §1
Hs-578T = assay: Cytotoxicity against human Hs578T cells assessed as cell growth at 1 x 10^-5 M; format: functional, cell-based; method in brief: as §1
A549 = assay: Cytotoxicity against human A549 cells assessed as cell growth at 1 x 10^-5 M; format: functional, cell-based; method in brief: as §1
MDA-MB-468 = assay: Cytotoxicity against human MDA-MB-468 cells assessed as cell growth at 1 x 10^-5 M; format: functional, cell-based; method in brief: as §1
RXF 393 = assay: Cytotoxicity against human RXF393 cells assessed as cell growth at 1 x 10^-5 M; format: functional, cell-based; method in brief: as §1
HT-29 = assay: Cytotoxicity against human HT-29 cells assessed as cell growth at 1 x 10^-5 M; format: functional, cell-based; method in brief: as §1
UACC-257 = assay: Cytotoxicity against human UACC257 cells assessed as cell growth at 1 x 10^-5 M; format: functional, cell-based; method in brief: as §2
BT-549 = assay: Cytotoxicity against human BT549 cells assessed as cell growth at 1 x 10^-5 M; format: functional, cell-based; method in brief: as §1
HL-60(TB) = assay: Cytotoxicity against human HL-60(TB) cells assessed as cell growth at 1 x 10^-5 M; format: functional, cell-based
Method in brief: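 Run by the NCI Developmental Therapeutics Program (DTP) within its 60 human tumour cell line one-dose screen.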

786-0 = assay: Cytotoxicity against human 786-0 cells assessed as cell growth at 1 x 10^-5 M; format: functional, cell-based; method in brief: as §1
MCF7 = assay: Cytotoxicity against human MCF7 cells assessed as cell growth at 1 x 10^-5 M; format: functional, cell-based; method in brief: as §1
A498 = assay: Cytotoxicity against human A498 cells assessed as cell growth at 1 x 10^-5 M; format: functional, cell-based; method in brief: as §1
MOLT-4 = assay: Cytotoxicity against human MOLT4 cells assessed as cell growth at 1 x 10^-5 M; format: functional, cell-based; method in brief: as §1
NCI-H322M = assay: Cytotoxicity against human NCI-H322M cells assessed as cell growth at 1 x 10^-5 M; format: functional, cell-based; method in brief: as §1
COLO 205 = assay: Cytotoxicity against human COLO205 cells assessed as cell growth at 1 x 10^-5 M; format: functional, cell-based; method in brief: as §1
SK-MEL-5 = assay: Cytotoxicity against human SK-MEL-5 cells assessed as cell growth at 1 x 10^-5 M; format: functional, cell-based; method in brief: as §1
Malme-3M = assay: Cytotoxicity against human MALME-3M cells assessed as cell growth at 1 x 10^-5 M; format: functional, cell-based; method in brief: as §1
SF-539 = assay: Cytotoxicity against human SF539 cells assessed as cell growth at 1 x 10^-5 M; format: functional, cell-based; method in brief: as §1
IGROV-1 = assay: Cytotoxicity against human IGROV1 cells assessed as cell growth at 1 x 10^-5 M; format: functional, cell-based; method in brief: as §1
K562 = assay: Cytotoxicity against human K562 cells assessed as cell growth at 1 x 10^-5 M; format: functional, cell-based; method in brief: as §1
Escherichia coli [2] = assay: Effect on Copper-mediated Escherichia coli pBR322 DNA cleavage at 100 uM by gel-electrophoresis analysis
TK-10 = assay: Cytotoxicity against human TK10 cells assessed as cell growth at 1 x 10^-5 M; format: functional, cell-based; method in brief: as §2
UACC-62 = assay: Cytotoxicity against human UACC62 cells assessed as cell growth at 1 x 10^-5 M; format: functional, cell-based; method in brief: as §2
CCRF-CEM = assay: Cytotoxicity against human CCRF-CEM cells assessed as cell growth at 1 x 10^-5 M; format: functional, cell-based; method in brief: as §1
Escherichia coli [3] = assay: Effect on photodynamic inactivation in Escherichia coli pUC19 DNA assessed as photo-mediated DNA cleavage at 10 to 100 uM by ethidium bromide gel-electrophoresis analysis
MDA-MB-435 = assay: Cytotoxicity against human MDA-MB-435 cells assessed as cell growth at 1 x 10^-5 M; format: functional, cell-based; method in brief: as §1
OVCAR-8 = assay: Cytotoxicity against human OVCAR8 cells assessed as cell growth at 1 x 10^-5 M; format: functional, cell-based; method in brief: as §1
NCI-H522 = assay: Cytotoxicity against human NCI-H522 cells assessed as cell growth at 1 x 10^-5 M; format: functional, cell-based; method in brief: as §1
HCT-15 = assay: Cytotoxicity against human HCT15 cells assessed as cell growth at 1 x 10^-5 M; format: functional, cell-based; method in brief: as §1
MDA-MB-231 = assay: Cytotoxicity against human MDA-MB-231 cells assessed as cell growth at 1 x 10^-5 M; format: functional, cell-based; method in brief: as §1
HCC 2998 = assay: Cytotoxicity against human HCC2998 cells assessed as cell growth at 1 x 10^-5 M; format: functional, cell-based; method in brief: as §1
PC-3 = assay: Cytotoxicity against human PC3 cells assessed as cell growth at 1 x 10^-5 M; format: functional, cell-based; method in brief: as §1
HCT-116 = assay: Cytotoxicity against human HCT116 cells assessed as cell growth at 1 x 10^-5 M; format: functional, cell-based; method in brief: as §1

CCCCCCCCC(=O)Nc1ccc(C[C@H]2C(=O)OC3c4cc(C)cc(O)c4C4=C(C(=O)c5c(O[C@H]6C[C@@H](O)[C@@H](O)[C@H](C)O6)cccc5C4=O)N32)cc1 (stereo partly specified)
inactive: growth inhibition (GI) (KM12) | growth inhibition (GI) (OVCAR-4) | growth inhibition (GI) (NCI-H226) | growth inhibition (GI) (SK-MEL-28) | growth inhibition (GI) (OVCAR-3) | growth inhibition (GI) (M14) | growth inhibition (GI) (SR) | growth inhibition (GI) (DU-145) | growth inhibition (GI) (SNB-19) | growth inhibition (GI) (SW-620) | growth inhibition (GI) (OVCAR-5) | growth inhibition (GI) (SF-295) | Activity (Escherichia coli [1]) | growth inhibition (GI) (SNB-75) | growth inhibition (GI) (LOX IMVI) | growth inhibition (GI) (HOP-92) | growth inhibition (GI) (HOP-62) | growth inhibition (GI) (SK-OV-3) | growth inhibition (GI) (NCI-H460) | growth inhibition (GI) (NCI/ADR-RES) | growth inhibition (GI) (T47D) | growth inhibition (GI) (SK-MEL-2) | growth inhibition (GI) (SN12C) | growth inhibition (GI) (ACHN) | growth inhibition (GI) (CAKI-1) | growth inhibition (GI) (U-251) | growth inhibition (GI) (UO-31) | growth inhibition (GI) (SF-268) | growth inhibition (GI) (NCI-H23) | growth inhibition (GI) (Hs-578T) | growth inhibition (GI) (A549) | growth inhibition (GI) (MDA-MB-468) | growth inhibition (GI) (RXF 393) | growth inhibition (GI) (HT-29) | growth inhibition (GI) (UACC-257) | growth inhibition (GI) (BT-549) | growth inhibition (GI) (HL-60(TB)) | growth inhibition (GI) (786-0) | growth inhibition (GI) (MCF7) | growth inhibition (GI) (A498) | growth inhibition (GI) (MOLT-4) | growth inhibition (GI) (NCI-H322M) | growth inhibition (GI) (COLO 205) | growth inhibition (GI) (SK-MEL-5) | growth inhibition (GI) (Malme-3M) | growth inhibition (GI) (SF-539) | growth inhibition (GI) (IGROV-1) | growth inhibition (GI) (K562) | Activity (Escherichia coli [2]) | growth inhibition (GI) (TK-10) | growth inhibition (GI) (UACC-62) | growth inhibition (GI) (CCRF-CEM) | Activity (Escherichia coli [3]) | growth inhibition (GI) (MDA-MB-435) | growth inhibition (GI) (OVCAR-8) | growth inhibition (GI) (NCI-H522) | growth inhibition (GI) (HCT-15) | growth inhibition (GI) (MDA-MB-231) | growth inhibition (GI) (HCC 2998) | growth inhibition (GI) (PC-3) | growth inhibition (GI) (HCT-116)
